This passage reports cytotoxicity results from ChEMBL document CHEMBL4513216, “Probing the Open Global Health Chemical Diversity Library for Multistage-Active Starting Points for Next-Generation Antimalarials” (ACS Infect Dis, 2020).

Structures are written as SMILES.

This data set is described as follows: Toxicity liver stage against HepG2, at 10uM. Format: cell-based. More on the design: test concentration 10 uM, cell line HepG2-A16-CD81EGFP. To be noted: human, HepG2-A16-CD81EGFP cells; read-out: INHIBITION
In short, it runs like this:
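Uninfected HepG2-A16-CD81EGFP cells, 3 × 10^3 per well, 1536-well, plated on prespotted compound at 10 μM final, parasite-free screening media added to match infected plates; puromycin 10 μM positive, DMSO 0.5% negative; run in parallel with 48 h PbLuc assay at 37 °C, 5% CO2; viability by CellTiter-Glo luminescence, normalized to controls.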
In the case of `O=C(c1sccc1-n1cnnn1)N1CCCCC1`, the cytotoxicity at 10 µM turned out to be 6.56%.

Regarding `Cn1ccnc1CNC(=O)N(CCCO)C1CCCc2ccccc21` (stereo unspecified), the cytotoxicity at 10 µM is -6.19%.

For the compound `CN1CC(=O)N(c2ccsc2)CC12CCN(C(=O)c1ccc[nH]1)C2` (stereo unspecified), the cytotoxicity at 10 µM was -71.8%.

Take `COc1ccc(C[C@H]2CN(c3cc(OC)ncn3)CC[C@H]2OC)cc1`: the cytotoxicity at 10 µM amounted to 54.5%.

With `O=C(c1ccco1)N1CCC12CCN(c1ncc(F)cn1)CC2`, the cytotoxicity at 10 µM is -1.3%.

Regarding `CS(=O)(=O)CCCNC1(c2ccc(Br)cc2)CCC1`, the cytotoxicity at 10 µM is -0.0862%.

Consider `Cc1cc2nc(CN(C)c3ccccc3)cc(=O)n2o1`, for which the cytotoxicity at 10 µM was determined as 0.719%.

In the case of `CN(C)c1ncccc1CNC(=O)NCc1cccs1`, the cytotoxicity at 10 µM is -4.87%.

For `COc1cccc(CN(C)CCCn2cnc3c(N)ncnc32)c1`, the cytotoxicity at 10 µM is -2.63%.

Consider `O=c1ccc(-n2cccn2)nn1CCNS(=O)(=O)c1ccc(F)c(Cl)c1`, for which the cytotoxicity at 10 µM came out at 1.48%.

With `COC(=O)c1ccc(C2SCC(=O)Nc3ccsc32)cc1` (stereo unspecified), the cytotoxicity at 10 µM is -6.79%.

On to `COc1ccc([C@@H]2CN(c3cc(OC)ncn3)C[C@H]2N(C)C)cc1`, for which the cytotoxicity at 10 µM was 6.98%.

In the case of `CC(C)CNC(=O)c1ccc(NC(=O)NC(C)(C)CO)cc1Cl`, the cytotoxicity at 10 µM is 6.27%.

`Fc1cccc(-c2nc(CN3CCCC(Cn4cncn4)C3)co2)c1` (stereo unspecified): the cytotoxicity at 10 µM is -12.5%.

In the case of `N#Cc1ccccc1OCCN1CCC(N2CCNC2=O)CC1`, the cytotoxicity at 10 µM is -8.58%.

Take `COc1ccc(NC(=O)CNc2ccc(Br)cc2F)cc1`: the cytotoxicity at 10 µM was found to be 0.795%.

As for `CN(Cc1noc(C2CC2)n1)C1CCN(CCn2cccn2)C1` (stereo unspecified), the cytotoxicity at 10 µM was -4.32%.

For the compound `CS(=O)(=O)CCNC(=O)c1cc2ccccc2nc1N1CCCC1`, the cytotoxicity at 10 µM is -6.78%.

For the compound `COCC(=O)N1CCC2(CC1)CCN(Cc1ccccn1)C2=O`, the cytotoxicity at 10 µM came out at 1.62%.

As to `COc1ccc(-n2ccc(C(=O)NCCN3CCCCCC3)n2)cc1`, the cytotoxicity at 10 µM is -3.84%.

As for `COc1c(Br)c(CC2CC(CO)=NO2)c(OC)c2c1OCO2` (stereo unspecified), the cytotoxicity at 10 µM turned out to be 6.36%.

`Cc1ccc(S(=O)(=O)NC(=O)CCc2ccco2)cc1N(C)C`: the cytotoxicity at 10 µM is -0.845%.

For the compound `CC(=O)C(Cc1ccccc1)NC(=O)CSc1nncn1C` (stereo unspecified), the cytotoxicity at 10 µM came to 3.16%.

For the compound `CCOCCC(=O)NCc1ccnc(NC2CC2)c1`, the cytotoxicity at 10 µM stood at 0.545%.

As for `CCc1ccc(CN2CCC(=O)N(CC3CC3)C(C(C)C)C2)nc1` (stereo unspecified), the cytotoxicity at 10 µM turned out to be 2.08%.

Turning to `Cc1cc(C2CCCN(CCCS(N)(=O)=O)C2)n[nH]1` (stereo unspecified), the cytotoxicity at 10 µM is -20.1%.

For the compound `CN(C)c1cccc(C(=O)N2CCn3c(nnc3C3CC3)C2)c1`, the cytotoxicity at 10 µM came to 0.7%.

Take `Cc1ccc(C(=O)N2CC(C(N)=O)O[C@H](C)C2)c(F)c1` (stereo partly specified): the cytotoxicity at 10 µM is -5.43%.

With `COCC[C@]1(O)CCN(S(=O)(=O)c2ccc(C)cc2OC)C[C@H]1C`, the cytotoxicity at 10 µM worked out at 11.4%.

For `CCN1CCCC1CNCc1cc2ccccc2[nH]c1=O` (stereo unspecified), the cytotoxicity at 10 µM is 1.78%.

Take `O=C(CCn1c(C(F)F)cc2cccnc21)NC1CCCCC1`: the cytotoxicity at 10 µM is -27.9%.

`Cc1ncsc1C(=O)N(C)Cc1ccc(Br)o1`: the cytotoxicity at 10 µM is -39.3%.

For `c1ccc(CN2CCC3(CC2)CC(Nc2nccs2)CO3)nc1` (stereo unspecified), the cytotoxicity at 10 µM is -78.2%.

Turning to `CC(C)NC(=O)C1CN(C(=O)Nc2cccc(F)c2)CC12CCOCC2` (stereo unspecified), the cytotoxicity at 10 µM is -85.8%.

Turning to `Cc1nc(-c2ccccc2)sc1C(=O)N(C1CC1)C1CC(=O)NC1=O` (stereo unspecified), the cytotoxicity at 10 µM is 2.78%.

With `COCc1noc(-c2ccc(N3CCCCC3CCCO)nc2)n1` (stereo unspecified), the cytotoxicity at 10 µM is -3.31%.

On to `CC(C)N1CCCn2nc(C(=O)NCCc3c[nH]cn3)cc2C1`, for which the cytotoxicity at 10 µM was 14.2%.

In the case of `CCn1ccnc1CN1CCN(C(C)C(=O)N2CCCCCC2)CC1` (stereo unspecified), the cytotoxicity at 10 µM is -7.01%.

For `CCN1CC(Oc2ccc(Cl)cc2)=NC(SCC(=O)c2ccccc2)=N1`, the cytotoxicity at 10 µM was determined as 0.515%.

For `CCN1CC(C(=O)N(C)Cc2cc3cc(F)ccc3[nH]2)CC1=O` (stereo unspecified), the cytotoxicity at 10 µM is 0.782%.

For `Cc1nn(C)c(N2CCOCC2)c1CNC1CCOc2ccccc21` (stereo unspecified), the cytotoxicity at 10 µM was -7.44%.

In the case of `CC1(C)CNC(=O)c2nc(CCN3CCCCC3CO)[nH]c2C1` (stereo unspecified), the cytotoxicity at 10 µM is -3.24%.

Consider `COc1ncc(CN(CCCN2CCOCC2)Cc2ccc(C)o2)cn1`, for which the cytotoxicity at 10 µM was -33%.

As for `CC(C)NC(=O)CCNC(=O)Nc1ccc(-n2cncn2)c(F)c1`, the cytotoxicity at 10 µM is 0.485%.

On to `Cc1nc(C)c(C(=O)N2CCCC2(C)C(=O)NC2CCCC2)s1` (stereo unspecified), for which the cytotoxicity at 10 µM was -1.13%.

With `CC(=O)N1CCC(c2nc3ccc(-c4ccnn4C)cn3n2)CC1`, the cytotoxicity at 10 µM turned out to be 6.84%.

On to `Cc1nc(C)n(CC(C)C(=O)N2CCC(NS(C)(=O)=O)CC2)n1` (stereo unspecified), for which the cytotoxicity at 10 µM was -4.4%.

Turning to `CN(Cc1ccccn1)C(CO)c1cccc(Br)c1` (stereo unspecified), the cytotoxicity at 10 µM is -6.12%.

Take `CNC(=O)c1cccc(CNC(C)c2ccc(F)cc2N(C)C)c1` (stereo unspecified): the cytotoxicity at 10 µM was found to be 0.508%.

Regarding `CN1CCN([C@@H]2CN(C(=O)CCOc3ccccc3)C[C@H]2O)CC1`, the cytotoxicity at 10 µM turned out to be 1.17%.

As to `c1ncn(CCNC2CCCN(Cc3noc(C4CC4)n3)C2)n1` (stereo unspecified), the cytotoxicity at 10 µM was -2.77%.

Turning to `Cc1c(S(=O)(=O)N2CCOCC2)cc2c(C)cc(=O)n3c2c1CCC3`, the cytotoxicity at 10 µM stood at 3.36%.

Regarding `CN(Cc1cc(-c2ccncc2)no1)C(=O)[C@@H]1CSCN1C`, the cytotoxicity at 10 µM is -2.62%.

With `CCc1noc(CN2CCCN(C(C)=O)CC2)n1`, the cytotoxicity at 10 µM was -1.25%.

For the compound `Cc1cc(NC(C)c2nncn2C2CCCC2)n2nc(C)cc2n1` (stereo unspecified), the cytotoxicity at 10 µM is 5.99%.

For the compound `CCOCC1CN(C(=O)Cc2ccccn2)Cc2cn(C)nc21` (stereo unspecified), the cytotoxicity at 10 µM came to 1.86%.

`CCOc1cccc(COC(=O)c2cc(Cl)ccn2)n1`: the cytotoxicity at 10 µM is -2.52%.

On to `Cn1ccc(C(=O)N2CCC3(CCN3c3ncccn3)C2)n1` (stereo unspecified), for which the cytotoxicity at 10 µM is 9.41%.

On to `COc1ccc(C(=O)N2CCC(Oc3ccc(C)cc3)(C(=O)O)CC2)o1`, for which the cytotoxicity at 10 µM is 9.68%.

For `CCC(=O)NC1CCCN(c2cncc(OCc3ccccc3)n2)C1` (stereo unspecified), the cytotoxicity at 10 µM is -2.08%.

Regarding `COc1ccc(C)cc1NC(=O)c1c(C)cn(C)c1CC(=O)O`, the cytotoxicity at 10 µM is -0.713%.

For the compound `Cn1ccnc1CN1CCC2(CC1)CC(NC(=O)c1ccccn1)CO2` (stereo unspecified), the cytotoxicity at 10 µM was -2.05%.

As to `COCCC1(CNC(=O)Nc2ccc(-n3nccn3)cc2)CCC1`, the cytotoxicity at 10 µM is -2.99%.

For the compound `Cc1ccc(S(C)(=O)=O)cc1C(=O)NS(=O)(=O)c1ccc(Cl)cc1`, the cytotoxicity at 10 µM is -13.5%.

Turning to `c1cncc(CCc2nc(C3CC3)nn2-c2ccc3c(c2)OCCO3)c1`, the cytotoxicity at 10 µM was -0.833%.

Take `CS(=O)(=O)N1C[C@H]2CC[C@@H](C1)N(C(=O)CCc1ccsc1)C2`: the cytotoxicity at 10 µM stood at 14.3%.

On to `O=C(O)c1ccc2[nH]cc(CN3CCCC3)c2c1`, for which the cytotoxicity at 10 µM is -2.66%.

As for `CCn1ccnc1C1CCN(C(=O)C(O)c2ccc(OC)cc2)CC1` (stereo unspecified), the cytotoxicity at 10 µM turned out to be 0.171%.

In the case of `Fc1ccccc1Cc1noc(CN2CCCC(CN3CCCC3)C2)n1` (stereo unspecified), the cytotoxicity at 10 µM was -12.3%.

In the case of `Cc1ccc(C(=O)N(C)CCOc2ccccc2F)c(=O)[nH]1`, the cytotoxicity at 10 µM is -136%.

As for `c1csc(CCN2CCCC2c2noc(C3CC3)n2)c1` (stereo unspecified), the cytotoxicity at 10 µM was found to be 9.15%.

For `CN(C)CC(C)(O)CNC(=O)Nc1sc2ccccc2c1Cl` (stereo unspecified), the cytotoxicity at 10 µM stood at 11.5%.

`Cc1nnc2n1CCN(C(=O)c1cn(-c3ccccc3)nn1)C2`: the cytotoxicity at 10 µM was -146%.

On to `O=C1C[C@@H]2CCN(Cc3ccccc3)C[C@@H]2CCN1c1ccccc1`, for which the cytotoxicity at 10 µM came to 3.16%.

For `Cn1ncc(NC(=O)Cn2ccc(-c3cccc(F)c3)n2)n1`, the cytotoxicity at 10 µM turned out to be 1.73%.

As to `O=S(=O)(C1CC1)N1CCO[C@H]2[C@H](OCC3CCCC3)CC[C@@H]21`, the cytotoxicity at 10 µM is -5.58%.

As for `CCNC(=O)N1CCN(C(=O)c2cc(Cl)cc3cccnc23)CC1`, the cytotoxicity at 10 µM was -9.62%.

Take `CCc1nc(CN(C)Cc2nc(-c3ccccc3Cl)oc2C)no1`: the cytotoxicity at 10 µM is -8.83%.

Consider `CCc1nccn1C1CCCN(C(=O)COCC(F)(F)F)C1` (stereo unspecified), for which the cytotoxicity at 10 µM is -9.74%.

Take `Cn1cc(Br)c(=O)c(NS(=O)(=O)c2ccc3c(c2)CCC3)c1`: the cytotoxicity at 10 µM is -3.47%.

For the compound `O=C(Cc1ccc2c(c1)OCCO2)NCCc1nnc2n1CCC2`, the cytotoxicity at 10 µM was -9.78%.

Take `COc1ccc(C(CO)NC(=O)Nc2cccc(C(C)=O)c2)cc1` (stereo unspecified): the cytotoxicity at 10 µM turned out to be 3.43%.

In the case of `CCn1c(C2CCCN(S(=O)(=O)C3CC3)C2)nn(CCN(C)C)c1=O` (stereo unspecified), the cytotoxicity at 10 µM was determined as 0.522%.

As to `CS(=O)(=O)N1CCC(c2cnc(-c3cn[nH]c3)cn2)CC1`, the cytotoxicity at 10 µM came to 3.64%.

Turning to `Cc1nn(C)c(N(C)C)c1CNCc1cccc(CN(C)C(C)C)c1`, the cytotoxicity at 10 µM came out at 11.4%.

As for `Cc1cc(C(=O)NC(CC(C)C)C(=O)Nc2cc[nH]n2)c(C)o1` (stereo unspecified), the cytotoxicity at 10 µM is -11.7%.

For `CCN1CCN(C(=O)c2cnn(-c3ccccc3Cl)c2)CC1`, the cytotoxicity at 10 µM was -11.5%.

With `COC(=O)c1cccc(C(=O)N2CCN(c3cc(C)ccc3C)CC2)n1`, the cytotoxicity at 10 µM is 7.8%.

In the case of `CCOC(=O)N1CCC(NC(C)c2ccccc2-n2cccn2)CC1` (stereo unspecified), the cytotoxicity at 10 µM was -7.28%.

With `O=C1NC[C@H]2CN(C3CCOCC3)CCN12`, the cytotoxicity at 10 µM was -1.95%.

In the case of `CCn1cnnc1C1CCN(C(=O)c2cc3c(s2)CCC3)CC1`, the cytotoxicity at 10 µM was -8.93%.

`CS(=O)(=O)NCC1CCCCN1C(=O)c1cccc(C(F)(F)F)c1` (stereo unspecified): the cytotoxicity at 10 µM was -2.02%.

For `COc1ccc(F)c(NCc2cnn(C3CCS(=O)(=O)C3)c2)c1` (stereo unspecified), the cytotoxicity at 10 µM is 2.65%.

Turning to `Cc1cc2c(c(-c3cnccn3)c1)OC(CN)C2` (stereo unspecified), the cytotoxicity at 10 µM was -5.13%.

As to `Cc1cc(C)c2ncc(C#N)c(N3CCS(=O)(=O)CC3)c2c1`, the cytotoxicity at 10 µM is -8.17%.

Turning to `c1cc(-c2ccc3c(c2)CCC32CCN(c3nncs3)CC2)co1`, the cytotoxicity at 10 µM is -2.07%.
